Test results from ChEMBL document CHEMBL4689842, “EUbOPEN Chemogenomics Library wave 1” (2021).

System: HEK-293T
Assay: Multiplex assay against HEK293T;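 on Population Tubulin-Different-Phenotype (%): share of the cells with healthy nuclei that show this phenotype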
Type: toxicity, cell-based
Settings: human
In short: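 Cells stained live at seeding with Hoechst33342, BioTracker Green Microtubule Cytoskeleton Dye, MitoTracker Red and Annexin V Alexa Fluor 680 were imaged on a CQ1 microscope at 37°C and 5% CO2 after compound addition. Their classification by CellPathfinder machine-learning gating ran from Hoechst high-intensity objects versus normal cells, to healthy, pyknosed or fragmented nuclei among normal cells, to mitotic or apoptotic among pyknosed cells. Tubulin, mitochondrial-mass and membrane-permeability phenotypes are per cents of healthy-nucleus cells.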

[1] = 12 h, 1 µM, compound concentration 1 uM, replicate 1
[2] = 12 h, 1 µM, compound concentration 1 uM, replicate 2
[3] = 12 h, 10 µM, compound concentration 10 uM, replicate 1
[4] = 12 h, 10 µM, compound concentration 10 uM, replicate 2
[5] = 24 h, 1 µM, compound concentration 1 uM, replicate 1
[6] = 24 h, 1 µM, compound concentration 1 uM, replicate 2
[7] = 24 h, 10 µM, compound concentration 10 uM, replicate 1
[8] = 24 h, 10 µM, compound concentration 10 uM, replicate 2
[9] = 48 h, 1 µM, compound concentration 1 uM, replicate 1
[10] = 48 h, 1 µM, compound concentration 1 uM, replicate 2
[11] = 48 h, 10 µM, compound concentration 10 uM, replicate 1
[12] = 48 h, 10 µM, compound concentration 10 uM, replicate 2

SMILES: O=C(Nc1cccnn1)N1CCC(=Cc2cccc(Oc3ccc(C(F)(F)F)cn3)c2)CC1
- Population Apoptotic (%) [1]: 22%
- Population Fragmented Nuclei (%) [1]: 20%
- Population Healthy Nuclei (%) [1]: 46%
- Population Hoechst High Intensity Objects (%) [1]: 16%
- Population Membrane Permeable-Phenotype (%) [1]: 10%
- Population Mitochondria Different-Phenotype (%) [1]: 17%
- Population Mitotic Cells (%) [1]: 77%
- Population Normal (%) [1]: 83%
- Population Pyknosed Nuclei (%) [1]: 33%
- Population Tubulin-Different-Phenotype (%) [1]: 29%
- Total Cell Count [1]: 578
- Population Apoptotic (%) [2]: 17%
- Population Fragmented Nuclei (%) [2]: 5%
- Population Healthy Nuclei (%) [2]: 83%
- Population Hoechst High Intensity Objects (%) [2]: 9%
- Population Membrane Permeable-Phenotype (%) [2]: 7%
- Population Mitochondria Different-Phenotype (%) [2]: 30%
- Population Mitotic Cells (%) [2]: 82%
- Population Normal (%) [2]: 90%
- Population Pyknosed Nuclei (%) [2]: 11%
- Population Tubulin-Different-Phenotype (%) [2]: 62%
- Total Cell Count [2]: 1415
- Population Apoptotic (%) [3]: 30%
- Population Fragmented Nuclei (%) [3]: 13%
- Population Healthy Nuclei (%) [3]: 67%
- Population Hoechst High Intensity Objects (%) [3]: 9%
- Population Membrane Permeable-Phenotype (%) [3]: 3%
- Population Mitochondria Different-Phenotype (%) [3]: 4%
- Population Mitotic Cells (%) [3]: 69%
- Population Normal (%) [3]: 90%
- Population Pyknosed Nuclei (%) [3]: 18%
- Population Tubulin-Different-Phenotype (%) [3]: 5%
- Total Cell Count [3]: 619
- Population Apoptotic (%) [4]: 8%
- Population Fragmented Nuclei (%) [4]: 7%
- Population Healthy Nuclei (%) [4]: 88%
- Population Hoechst High Intensity Objects (%) [4]: 1%
- Population Membrane Permeable-Phenotype (%) [4]: 1%
- Population Mitochondria Different-Phenotype (%) [4]: 12%
- Population Mitotic Cells (%) [4]: 91%
- Population Normal (%) [4]: 98%
- Population Pyknosed Nuclei (%) [4]: 4%
- Population Tubulin-Different-Phenotype (%) [4]: 6%
- Total Cell Count [4]: 1821
- Population Apoptotic (%) [5]: 31%
- Population Fragmented Nuclei (%) [5]: 16%
- Population Healthy Nuclei (%) [5]: 56%
- Population Hoechst High Intensity Objects (%) [5]: 15%
- Population Membrane Permeable-Phenotype (%) [5]: 12%
- Population Mitochondria Different-Phenotype (%) [5]: 19%
- Population Mitotic Cells (%) [5]: 68%
- Population Normal (%) [5]: 84%
- Population Pyknosed Nuclei (%) [5]: 27%
- Population Tubulin-Different-Phenotype (%) [5]: 54%
- Total Cell Count [5]: 519
- Population Apoptotic (%) [6]: 8%
- Population Fragmented Nuclei (%) [6]: 6%
- Population Healthy Nuclei (%) [6]: 83%
- Population Hoechst High Intensity Objects (%) [6]: 10%
- Population Membrane Permeable-Phenotype (%) [6]: 10%
- Population Mitochondria Different-Phenotype (%) [6]: 30%
- Population Mitotic Cells (%) [6]: 91%
- Population Normal (%) [6]: 89%
- Population Pyknosed Nuclei (%) [6]: 10%
- Population Tubulin-Different-Phenotype (%) [6]: 82%
- Total Cell Count [6]: 1537
- Population Apoptotic (%) [7]: 17%
- Population Fragmented Nuclei (%) [7]: 9%
- Population Healthy Nuclei (%) [7]: 83%
- Population Hoechst High Intensity Objects (%) [7]: 4%
- Population Membrane Permeable-Phenotype (%) [7]: 8%
- Population Mitochondria Different-Phenotype (%) [7]: 2%
- Population Mitotic Cells (%) [7]: 82%
- Population Normal (%) [7]: 95%
- Population Pyknosed Nuclei (%) [7]: 7%
- Population Tubulin-Different-Phenotype (%) [7]: 5%
- Total Cell Count [7]: 783
- Population Apoptotic (%) [8]: 2%
- Population Fragmented Nuclei (%) [8]: 22%
- Population Healthy Nuclei (%) [8]: 74%
- Population Hoechst High Intensity Objects (%) [8]: 3%
- Population Membrane Permeable-Phenotype (%) [8]: 3%
- Population Mitotic Cells (%) [8]: 97%
- Population Normal (%) [8]: 96%
- Population Pyknosed Nuclei (%) [8]: 2%
- Population Tubulin-Different-Phenotype (%) [8]: 8%
- Total Cell Count [8]: 3029

SMILES: O=C(Nc1ccc(Cl)cc1)Nc1cccc(-c2cccc(N3CCCC3)n2)c1
- Population Apoptotic (%) [1]: 51%
- Population Fragmented Nuclei (%) [1]: 10%
- Population Hoechst High Intensity Objects (%) [1]: 12%
- Population Membrane Permeable-Phenotype (%) [1]: 2%
- Population Mitochondria Different-Phenotype (%) [1]: 63%
- Population Mitotic Cells (%) [1]: 48%
- Population Normal (%) [1]: 87%
- Population Pyknosed Nuclei (%) [1]: 45%
- Population Tubulin-Different-Phenotype (%) [1]: 46%
- Population Apoptotic (%) [2]: 17%
- Population Fragmented Nuclei (%) [2]: 5%
- Population Healthy Nuclei (%) [2]: 43%
- Population Hoechst High Intensity Objects (%) [2]: 5%
- Population Membrane Permeable-Phenotype (%) [2]: 16%
- Population Mitochondria Different-Phenotype (%) [2]: 6%
- Population Mitotic Cells (%) [2]: 82%
- Population Normal (%) [2]: 94%
- Population Pyknosed Nuclei (%) [2]: 51%
- Population Tubulin-Different-Phenotype (%) [2]: 17%
- Population Apoptotic (%) [3]: 85%
- Population Fragmented Nuclei (%) [3]: 31%
- Population Healthy Nuclei (%) [3]: 2%
- Population Hoechst High Intensity Objects (%) [3]: 32%
- Population Membrane Permeable-Phenotype (%) [3]: 66%
- Population Mitochondria Different-Phenotype (%) [3]: 0%
- Population Mitotic Cells (%) [3]: 14%
- Population Normal (%) [3]: 68%
- Population Pyknosed Nuclei (%) [3]: 65%
- Population Tubulin-Different-Phenotype (%) [3]: 33%
- Population Apoptotic (%) [4]: 46%
- Population Fragmented Nuclei (%) [4]: 7%
- Population Healthy Nuclei (%) [4]: 14%
- Population Hoechst High Intensity Objects (%) [4]: 9%
- Population Membrane Permeable-Phenotype (%) [4]: 70%
- Population Mitochondria Different-Phenotype (%) [4]: 10%
- Population Mitotic Cells (%) [4]: 53%
- Population Normal (%) [4]: 90%
- Population Pyknosed Nuclei (%) [4]: 78%
- Population Tubulin-Different-Phenotype (%) [4]: 60%
- Population Apoptotic (%) [5]: 49%
- Population Fragmented Nuclei (%) [5]: 9%
- Population Healthy Nuclei (%) [5]: 47%
- Population Hoechst High Intensity Objects (%) [5]: 11%
- Population Membrane Permeable-Phenotype (%) [5]: 9%
- Population Mitochondria Different-Phenotype (%) [5]: 38%
- Population Mitotic Cells (%) [5]: 50%
- Population Normal (%) [5]: 88%
- Population Pyknosed Nuclei (%) [5]: 43%
- Population Tubulin-Different-Phenotype (%) [5]: 37%
- Population Apoptotic (%) [6]: 9%
- Population Fragmented Nuclei (%) [6]: 8%
- Population Healthy Nuclei (%) [6]: 60%
- Population Hoechst High Intensity Objects (%) [6]: 3%
- Population Membrane Permeable-Phenotype (%) [6]: 24%
- Population Mitochondria Different-Phenotype (%) [6]: 2%
- Population Mitotic Cells (%) [6]: 90%
- Population Normal (%) [6]: 96%
- Population Pyknosed Nuclei (%) [6]: 30%
- Population Tubulin-Different-Phenotype (%) [6]: 28%
- Population Apoptotic (%) [7]: 85%
- Population Fragmented Nuclei (%) [7]: 43%
- Population Healthy Nuclei (%) [7]: 6%
- Population Hoechst High Intensity Objects (%) [7]: 45%
- Population Membrane Permeable-Phenotype (%) [7]: 0%
- Population Mitochondria Different-Phenotype (%) [7]: 50%
- Population Mitotic Cells (%) [7]: 14%
- Population Normal (%) [7]: 54%
- Population Pyknosed Nuclei (%) [7]: 50%
- Population Tubulin-Different-Phenotype (%) [7]: 66%
- Population Apoptotic (%) [8]: 56%
- Population Fragmented Nuclei (%) [8]: 8%
- Population Healthy Nuclei (%) [8]: 14%
- Population Hoechst High Intensity Objects (%) [8]: 30%
- Population Membrane Permeable-Phenotype (%) [8]: 43%
- Population Mitochondria Different-Phenotype (%) [8]: 12%
- Population Mitotic Cells (%) [8]: 43%
- Population Normal (%) [8]: 69%
- Population Pyknosed Nuclei (%) [8]: 76%
- Population Tubulin-Different-Phenotype (%) [8]: 56%
- Population Apoptotic (%) [9]: 47%
- Population Fragmented Nuclei (%) [9]: 11%
- Population Healthy Nuclei (%) [9]: 57%
- Population Hoechst High Intensity Objects (%) [9]: 9%
- Population Membrane Permeable-Phenotype (%) [9]: 5%
- Population Mitochondria Different-Phenotype (%) [9]: 14%
- Population Mitotic Cells (%) [9]: 52%
- Population Normal (%) [9]: 90%
- Population Pyknosed Nuclei (%) [9]: 30%
- Population Tubulin-Different-Phenotype (%) [9]: 38%
- Population Apoptotic (%) [10]: 7%
- Population Fragmented Nuclei (%) [10]: 5%
- Population Healthy Nuclei (%) [10]: 82%
- Population Hoechst High Intensity Objects (%) [10]: 2%
- Population Membrane Permeable-Phenotype (%) [10]: 26%
- Population Mitochondria Different-Phenotype (%) [10]: 0%
- Population Mitotic Cells (%) [10]: 92%
- Population Normal (%) [10]: 97%
- Population Pyknosed Nuclei (%) [10]: 11%
- Population Tubulin-Different-Phenotype (%) [10]: 19%
- Population Apoptotic (%) [11]: 80%
- Population Fragmented Nuclei (%) [11]: 61%
- Population Healthy Nuclei (%) [11]: 7%
- Population Hoechst High Intensity Objects (%) [11]: 40%
- Population Membrane Permeable-Phenotype (%) [11]: 25%
- Population Mitochondria Different-Phenotype (%) [11]: 50%
- Population Mitotic Cells (%) [11]: 19%
- Population Normal (%) [11]: 59%
- Population Pyknosed Nuclei (%) [11]: 30%
- Population Tubulin-Different-Phenotype (%) [11]: 87%
- Population Apoptotic (%) [12]: 52%
- Population Fragmented Nuclei (%) [12]: 22%
- Population Healthy Nuclei (%) [12]: 22%
- Population Hoechst High Intensity Objects (%) [12]: 26%
- Population Membrane Permeable-Phenotype (%) [12]: 72%
- Population Mitochondria Different-Phenotype (%) [12]: 6%
- Population Mitotic Cells (%) [12]: 47%
- Population Normal (%) [12]: 73%
- Population Pyknosed Nuclei (%) [12]: 54%
- Population Tubulin-Different-Phenotype (%) [12]: 79%
